Test results reported in ChEMBL document CHEMBL1124443, “2'-Fluorinated isonucleosides. 1. Synthesis and biological activity of some methyl 2'-deoxy-2'-fluoro-2'-pyrimidinyl-D-arabinopyranosides” (J Med Chem, 1989).

How the values were obtained:
[1] = system: Mus musculus; experiment: Percent increase in life span of leukemic mice administered, with compound at 100 mg/kgx5, intraperitoneally; type: functional; conditions: ip, route intraperitoneal
In short: (§1)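 Female DBA/2 mice (19–20 g) received 10^6 L1210 cells ip on day 0. Drug was given ip once daily for 5 consecutive days starting day 1. Survival was monitored daily. % ILS was derived from mean survival versus untreated mice.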

[2] = system: Mus musculus; experiment: Percent increase in life span of leukemic mice administered, with compound at 50 mg/kgx5, intraperitoneally; type: functional; conditions: ip, route intraperitoneal; in short: as §1
[3] = Therapeutic effect of compound (25 mkdx3) on mice with L1210/5-FU leukemia; No effect; conditions: mouse
[4] = system: Mus musculus; experiment: Percent increase in life span of leukemic mice administered, with compound at 25 mkdx3, on days 1,3,6; type: functional
In short: (§2)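 L1210 cells (10^6) were implanted ip on day 0 in female DBA/2 mice. Dosing was 5 or 25 mg/kg/day on days 1, 3 and 6 (3 doses). Daily survival monitoring; % increase in life span versus untreated controls.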

[5] = system: Mus musculus; experiment: Percent increase in life span of leukemic mice administered, with compound at 5 mkdx3, on days 1,3,6; type: functional; in short: as §2
[6] = species: Mus musculus; experiment: Weight loss in mice treated with compound at 100 mkdx5; type: functional
In short: (§3)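 Female DBA/2 mice (19–20 g) bearing ip L1210 leukemia (10^6 cells, day 0) were dosed ip daily for 5 consecutive days starting on day 1. Mice were weighed daily, and weight loss was recorded as body weight in g.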

[7] = species: Mus musculus; experiment: Weight loss in mice treated with compound at 200 mkdx5; type: functional; in short: as §3
[8] = species: Mus musculus; experiment: Weight loss in mice treated with compound at 50 mkdx5; type: functional; in short: as §3

SMILES	ILS at 100 mg/kg [1] [%]	ILS at 50 mg/kg [2] [%]	ILS [3]	ILS [4] [%]	ILS [5] [%]	Weight loss [6] [g]	Weight loss [7] [g]	Weight loss [8] [g]
Nc1ccn([C@@H]2O[C@H](CO)[C@@H](O)[C@@H]2O)c(=O)n1 [CYTARABINE]	126	104	–	–	–	–	–	–
O=c1[nH]cc(F)c(=O)[nH]1 [FLUOROURACIL]	–	–	No effect	88	41	14	14	14
